The source made the active and inactive calls. The rule behind the calls is not given here.
How the values were obtained:
[1] = test system: A549; assay: Antiproliferative activity against human A549 cells after 48 hrs by sulforhodamine B assay; format: functional, cell-based; conditions: A549, 48 h
Method in brief: (§1)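 Cells kept in RPMI 1640 at 37 °C, 5% CO₂, and seeded 24 h before treatment, with DMSO as control. After 48 h, fixed with cold 50% TCA 1 h at 4 °C and stained with 0.4% SRB in 1% acetic acid for 10 min. Washed five times with 1% acetic acid, dye solubilized in 10 mM Tris base, OD read at 515 nm.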

[2] = test system: MDA-MB-231; assay: Antiproliferative activity against human MDA-MB-231 cells after 48 hrs by sulforhodamine B assay; format: functional, cell-based; conditions: MDA-MB-231, 48 h; method in brief: as §1
[3] = test system: MDA-MB-231; assay: Cell cycle arrest in human MDA-MB-231 cells assessed as accumulation at G2/M phase at 1 uM by propidium iodide staining-based FACS analysis relative to control; format: functional
[4] = test system: A549; assay: Cell cycle arrest in human A549 cells assessed as accumulation at G2/M phase at 1 uM by propidium iodide staining-based FACS analysis relative to control; format: functional
[5] = test system: MDA-MB-231; assay: Induction of apoptosis in human MDA-MB-231 cells at 0.1 to 1 uM after 48 hrs by annexin V-FITC and propidium iodide staining-based flow cytometric analysis; format: functional, cell-based
Method in brief: (§2)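 Treatment 48 h. Cells washed with cold PBS, resuspended in binding buffer, stained with Annexin V-FITC/PI 15 min. 10,000 stained cells per sample analyzed by flow cytometry.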

[6] = test system: A549; assay: Induction of apoptosis in human A549 cells at 0.1 to 1 uM after 48 hrs by annexin V-FITC and propidium iodide staining-based flow cytometric analysis; format: functional, cell-based; method in brief: as §2
[7] = test system: MDA-MB-231; assay: Antimetastatic activity against human MDA-MB-231 cells assessed as inhibition of cell migration after 24 hrs by wound healing assay; format: functional, cell-based; conditions: for IC50: MDA-MB-231, 24 h
Method in brief: (§3)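 Cells grown at 37 °C in complete RPMI 1640 to 80–90% confluence, then serum-starved 12 h. Monolayer scraped with pipette tip, washed twice with PBS, refed complete RPMI 1640 with compound (0.5 or 0.05 uM per legend). Incubated 24 h at 37 °C, then fixed and photographed. Migrated cells counted manually, inhibition expressed relative to untreated (100%). Three independent experiments, 95% CI.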

[8] = test system: MDA-MB-231; assay: Antimetastatic activity against human MDA-MB-231 cells assessed as inhibition of cell migration after 10 to 12 hrs by transwell assay; format: functional, cell-based
Method in brief: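 MDA-MB-231 cells (5 × 10⁴) in serum-free medium placed in upper chamber, 10% FBS medium below; compound at fixed concentrations in both chambers. Migration approximately 10 h (legend says 12 h). Non-migrated cells swabbed off, migrated cells fixed in paraformaldehyde 1 h, stained 0.1% crystal violet, counted in 7–8 random fields. Three independent experiments, means with 95% confidence intervals.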

[9] = test system: A549; assay: Antitumor activity against human A549 cells xenografted in nude mouse assessed as reduction in tumor volume at 5 to 10 mg/kg/day, ip for 28 days; format: functional, organism-based
[10] = test system: A549; assay: Antitumor activity against human A549 cells xenografted in nude mouse assessed as reduction in tumor weight at 5 to 10 mg/kg/day, ip for 28 days; format: functional, organism-based
[11] = test system: Mus musculus; assay: Toxicity in nude mouse xenografted with human A549 cells assessed as change in body weight at 5 to 10 mg/kg/day, ip for 28 days; format: organism-based; parameters: route intraperitoneal; conditions: in vivo, 672 h
[12] = test system: MDA-MB-231; assay: Antimetastatic activity against luciferase-labeled human MDA-MB-231 cells xenografted in ip dosed nude mouse assessed as reduction in development of lung metastasis administered 1 week prior to tumor implantation measured after 21 days by bioluminescence assay; format: functional, organism-based
Method in brief: (§4)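 Nude mice randomized into 3 groups (n = 6) and given DMSO or compound at 1.0 or 5.0 mg/kg/day by intraperitoneal injection. Dosing started one week before tail-vein injection of 1 × 10⁶ firefly luciferase-expressing MDA-MB-231 cells in PBS and continued 21 days. Lung metastasis read by bioluminescence photon flux; survival by Kaplan–Meier analysis.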

[13] = test system: MDA-MB-231; assay: Antimetastatic activity against luciferase-labeled human MDA-MB-231 cells xenografted in nude mouse assessed as reduction in development of lung metastasis at 1 to 5 mg/kg/day, ip administered 1 week prior to tumor implantation measured after 21 days by bioluminescence assay; format: functional, organism-based; conditions: TDE = time-dependent effect; method in brief: as §4
[14] = test system: MDA-MB-231; assay: Antimetastatic activity against luciferase-labeled human MDA-MB-231 cells xenografted in nude mouse assessed as reduction in photon flux in lungs at 5 mg/kg/day, ip administered 1 week prior to tumor implantation measured after 21 days by bioluminescence assay relative to control; format: functional; parameters: scale not given: the % may be the effect or the level left; conditions: route intraperitoneal; method in brief: as §4
[15] = test system: MDA-MB-231; assay: Antimetastatic activity against luciferase-labeled human MDA-MB-231 cells xenografted in nude mouse assessed as increase in mouse survival at 1 to 5 mg/kg/day, ip administered 1 week prior to tumor implantation measured after 21 days; format: functional, organism-based; method in brief: as §4
[16] = test system: Mus musculus; assay: Toxicity in nude mouse xenografted with luciferase-labeled human MDA-MB-231 cells assessed as change in body weight at 1 to 5 mg/kg/day, ip administered 1 week prior to tumor implantation measured after 21 days; format: organism-based; parameters: route intraperitoneal; conditions: in vivo, 504 h
[17] = test system: MDA-MB-231; assay: Antimetastatic activity against human MDA-MB-231 cells assessed as inhibition of cell migration at 0.5 uM after 24 hrs by wound healing assay; format: functional, cell-based; method in brief: as §3

SMILES	IC50 [1]	IC50 [2]	also measured
CCOc1ccc(N2C(=O)CSC2c2cccc(Br)c2)cc1 (stereo not drawn)	8.98 µM	18 µM	
O=C1CSC(c2cccc(Br)c2)N1c1cccc(O)c1 (stereo not drawn)	37.1 µM	17.7 µM	
COc1ccccc1N1C(=O)CSC1c1cccc(Br)c1 (stereo not drawn)	1.87 µM	4.52 µM	
O=C1CSC(c2cccc(Br)c2)N1CCc1ccccc1 (stereo not drawn)	20.7 µM	> 50 µM	
COc1ccccc1N1C(=O)CSC1Cc1ccccc1 (stereo not drawn)	> 50 µM	> 50 µM	
COC(=O)c1cccc(C2SCC(=O)N2c2ccccc2OC)c1 (stereo not drawn)	0.29 µM	23.1 µM	
COc1ccccc1N1C(=O)CSC1c1ccccc1Br (stereo not drawn)	31.5 µM	> 50 µM	
O=C1CSC(c2cccc(Br)c2)N1c1ccccc1O (stereo not drawn)	13.7 µM	32.6 µM	
COc1ccccc1N1C(=O)CSC1c1cccc([N+](=O)[O-])c1 (stereo not drawn)	11.3 µM	43 µM	
COc1ccccc1N1C(=O)CSC1c1cccc(C(=O)NCCc2ccc(Br)cc2)c1 (stereo not drawn)	0.21 µM	0.23 µM	Activity [3]: 48.34%; Activity [4]: 42.4%; Activity [5]: inactive; Activity [6]: inactive; IC50 [7]: < 0.05 µM; IC50 [8]: 0.01 µM; inhibition [8]: Dose-dependent effect; Activity [9]: Active; Activity [10]: Active; Activity [11]: Non-toxic; Activity [12]: Dose-dependent effect; Activity [13]: tde; Activity [14]: 96.5%; Activity [15]: Active; Activity [16]: Toxic
COc1cccc(C2SCC(=O)N2c2ccccc2OC)c1 (stereo not drawn)	> 50 µM	> 50 µM	
COc1ccccc1N1C(=O)CSC1c1cccc(C(=O)NCCCc2ccccc2)c1 (stereo not drawn)	31.6 µM	12.3 µM	
COc1ccccc1N1C(=O)CSC1c1cccc(C(=O)NCCc2ccc(O)cc2)c1 (stereo not drawn)	0.72 µM	1.77 µM	inhibition [7]: Active
O=C1CSC(c2cccc(Br)c2)N1c1ccccc1 (stereo not drawn)	> 50 µM	> 50 µM	
COc1ccccc1N1C(=O)CSC1c1cccc(CBr)c1 (stereo not drawn)	14.4 µM	> 50 µM	
CN(C)c1ccccc1N1C(=O)CSC1c1cccc(Br)c1 (stereo not drawn)	37.6 µM	> 50 µM	
COc1ccccc1N1C(=O)CSC1c1cccc(C(=O)NCCc2ccc(F)cc2)c1 (stereo not drawn)	0.47 µM	1.36 µM	
COc1ccccc1N1C(=O)CSC1c1cccc(F)c1 (stereo not drawn)	> 50 µM	> 50 µM	
O=C1CSC(c2cccc(Br)c2)N1c1ccc(O)cc1 (stereo not drawn)	> 50 µM	> 50 µM	
C=CCN(CC=C)C(=O)c1cccc(C2SCC(=O)N2c2ccccc2OC)c1 (stereo not drawn)	> 50 µM	> 50 µM	
O=C1CSC(c2cccc(Br)c2)N1c1cc(Cl)ccc1O (stereo not drawn)	9.95 µM	27 µM	inhibition [17]: inactive
COc1ccccc1N1C(=O)CSC1c1cccs1 (stereo not drawn)	> 50 µM	> 50 µM	

SMILES	IC50 [1]	IC50 [2]	also measured
COc1ccccc1N1C(=O)CSC1c1cccc(C(=O)Nc2ccccc2)c1 (stereo not drawn)	> 25 µM	> 25 µM	
COc1ccccc1N1C(=O)CSC1c1ccccc1 (stereo not drawn)	> 50 µM	> 50 µM	
COc1ccccc1N1C(=O)CSC1c1cccc(C(=O)NCCc2ccc(Cl)cc2)c1 (stereo not drawn)	0.16 µM	0.18 µM	IC50 [7]: < 0.05 µM; IC50 [8]: 0.01 µM; inhibition [8]: Dose-dependent effect
COc1ccccc1N1C(=O)CSC1c1ccc(Br)cc1 (stereo not drawn)	48.5 µM	> 50 µM	
COc1ccccc1N1C(=O)CSC1c1cccc(C(=O)N2CCCCC2)c1 (stereo not drawn)	> 50 µM	> 50 µM	
O=C1CSC(c2cccc(Br)c2)N1c1ncccn1 (stereo not drawn)	> 50 µM	> 50 µM	
COc1ccccc1N1C(=O)CSC1c1ccncc1 (stereo not drawn)	> 50 µM	> 50 µM	
COc1ccccc1N1C(=O)CSC1c1cccc(C(=O)NCc2ccccc2)c1 (stereo not drawn)	5.06 µM	> 25 µM	
COc1ccccc1N1C(=O)CSC1c1cccc(Cl)c1 (stereo not drawn)	8.18 µM	13.9 µM	
COc1ccccc1N1C(=O)CSC1c1cccc(C(=O)O)c1 (stereo not drawn)	> 50 µM	> 50 µM	
COc1ccccc1N1C(=O)CSC1c1cccc(C(=O)NCCc2ccccc2Br)c1 (stereo not drawn)	8.52 µM	13.9 µM	
COc1ccccc1N1C(=O)CSC1c1cccc(O)c1 (stereo not drawn)	> 50 µM	> 50 µM	
O=C1CSC(c2cccc(Br)c2)N1c1nccs1 (stereo not drawn)	> 50 µM	> 50 µM	
COc1ccc(CCNC(=O)c2cccc(C3SCC(=O)N3c3ccccc3OC)c2)cc1 (stereo not drawn)	0.13 µM	0.05 µM	inhibition [7]: Active
COc1ccc(N2C(=O)CSC2c2cccc(Br)c2)c(OC)c1 (stereo not drawn)	14.8 µM	17.1 µM	
COc1ccccc1N1C(=O)CSC1c1cccc(C(=O)NCCc2ccccc2)c1 (stereo not drawn)	0.96 µM	> 25 µM	inhibition [7]: Active
COc1cccc(N2C(=O)CSC2c2cccc(Br)c2)c1 (stereo not drawn)	> 50 µM	47.5 µM	
COc1ccccc1N1C(=O)CSC1c1ccc2ccccc2n1 (stereo not drawn)	> 50 µM	> 50 µM	
CCN(CC)C(=O)c1cccc(C2SCC(=O)N2c2ccccc2OC)c1 (stereo not drawn)	> 50 µM	> 50 µM	
O=C1CSC(c2cccc(Br)c2)N1c1cccc([N+](=O)[O-])c1 (stereo not drawn)	43.7 µM	> 50 µM	
CNc1ccccc1N1C(=O)CSC1c1cccc(Br)c1 (stereo not drawn)	22.6 µM	> 50 µM	
